ChEMBL document CHEMBL1687843, “Detection of NDM-1-producing Klebsiella pneumoniae in Kenya” (2011)
Values after ≈ are worked out from the molar mass of the structure shown. Active and inactive are the calls of the source. No cut-off for these calls is given here.

Key:
Klebsiella pneumoniae [1] = assay: Antibacterial activity against carbapenem-resistant Klebsiella pneumoniae isolate 5 expressing beta-lactamase NDM-1 obtained from urine of patient by Etest; type: functional; conditions: for MIC: isolate 5, Urine
Summary of the method: (§1)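 Etest strips on Mueller-Hinton agar at 37°C give the MIC against each clinical isolate; susceptibility is interpreted per CLSI guidelines.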

Klebsiella pneumoniae [2] = assay: Antibacterial activity against carbapenem-resistant Klebsiella pneumoniae isolate 3 expressing beta-lactamase NDM-1 obtained from urine of patient by Etest; type: functional; conditions: for MIC: isolate 3, Urine; summary of the method: as §1
Klebsiella pneumoniae [3] = assay: Antibacterial activity against carbapenem-resistant Klebsiella pneumoniae isolate 6 expressing beta-lactamase NDM-1 obtained from urethral pus of patient by liquid microdilution method; conditions: for MIC: isolate 6, Urethral pus
Klebsiella pneumoniae [4] = assay: Antibacterial activity against carbapenem-resistant Klebsiella pneumoniae isolate 4 expressing beta-lactamase NDM-1 obtained from urine of patient by liquid microdilution method; type: functional; conditions: for MIC: isolate 4, Urine
Summary of the method: (§2)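 Liquid broth microdilution at 37°C gives the MIC against each clinical isolate; results are interpreted per CLSI guidelines.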

Klebsiella pneumoniae [5] = assay: Antibacterial activity against carbapenem-resistant Klebsiella pneumoniae isolate 7 expressing beta-lactamase NDM-1 obtained from urine of patient by Etest; type: functional; conditions: for MIC: isolate 7, Urine; summary of the method: as §1
Klebsiella pneumoniae [6] = assay: Antibacterial activity against carbapenem-resistant Klebsiella pneumoniae isolate 1 expressing beta-lactamase NDM-1 obtained from urine of patient by Etest; type: functional; conditions: for MIC: isolate 1, Urine; summary of the method: as §1
Klebsiella pneumoniae [7] = assay: Antibacterial activity against carbapenem-resistant Klebsiella pneumoniae isolate 3 expressing beta-lactamase NDM-1 obtained from urine of patient by liquid microdilution method; type: functional; conditions: for MIC: isolate 3, Urine; summary of the method: as §2
Klebsiella pneumoniae [8] = assay: Antibacterial activity against carbapenem-resistant Klebsiella pneumoniae isolate 2 expressing beta-lactamase NDM-1 obtained from urine of patient by Etest; type: functional; conditions: for MIC: isolate 2, Urine; summary of the method: as §1
Klebsiella pneumoniae [9] = assay: Antibacterial activity against carbapenem-resistant Klebsiella pneumoniae isolate 1 expressing beta-lactamase NDM-1 obtained from urine of patient by liquid microdilution method; type: functional; conditions: for MIC: isolate 1, Urine; summary of the method: as §2
Klebsiella pneumoniae [10] = assay: Antibacterial activity against carbapenem-resistant Klebsiella pneumoniae isolate 7 expressing beta-lactamase NDM-1 obtained from urine of patient by liquid microdilution method; type: functional; conditions: for MIC: isolate 7, Urine; summary of the method: as §2
Klebsiella pneumoniae [11] = assay: Antibacterial activity against carbapenem-resistant Klebsiella pneumoniae isolate 4 expressing beta-lactamase NDM-1 obtained from urine of patient by Etest; type: functional; conditions: for MIC: isolate 4, Urine; summary of the method: as §1
Klebsiella pneumoniae [12] = assay: Antibacterial activity against carbapenem-resistant Klebsiella pneumoniae isolate 6 expressing beta-lactamase NDM-1 obtained from urethral pus of patient by Etest; conditions: for MIC: isolate 6, Urethral pus
Klebsiella pneumoniae [13] = assay: Antibacterial activity against carbapenem-resistant Klebsiella pneumoniae isolate 2 expressing beta-lactamase NDM-1 obtained from urine of patient by liquid microdilution method; type: functional; conditions: for MIC: isolate 2, Urine; summary of the method: as §2
Klebsiella pneumoniae [14] = assay: Antibacterial activity against carbapenem-resistant Klebsiella pneumoniae isolate 5 expressing beta-lactamase NDM-1 obtained from urine of patient by liquid microdilution method; type: functional; conditions: for MIC: isolate 5, Urine; summary of the method: as §2
Escherichia coli [15] = assay: Antimicrobial activity against Escherichia coli J53; type: functional
Summary of the method: (§3)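 Strains: azide-resistant E. coli J53 recipient and its transconjugant. The transconjugant came from conjugation with K. pneumoniae Kp7 donor, selected on ceftazidime (30 µg/ml) plus azide (100 µg/ml). MICs were by Etest on Mueller-Hinton agar and by liquid microdilution at 37°C, interpreted per CLSI.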

Escherichia coli [16] = assay: Antimicrobial activity against Escherichia coli J53 harboring Klebsiella pneumoniae Kp7 beta-lactamase NDM-1; type: functional; summary of the method: as §3

Structure (SMILES) | Activity (Klebsiella pneumoniae [1]) | Activity (Klebsiella pneumoniae [2]) | Activity (Klebsiella pneumoniae [3]) | Activity (Klebsiella pneumoniae [4]) | MIC (Klebsiella pneumoniae [1]) | MIC (Klebsiella pneumoniae [2]) | MIC (Klebsiella pneumoniae [5]) | MIC (Klebsiella pneumoniae [6]) | MIC (Klebsiella pneumoniae [8]) | MIC (Klebsiella pneumoniae [11]) | MIC (Klebsiella pneumoniae [12]) | MIC (Escherichia coli [15]) | MIC (Klebsiella pneumoniae [3]) | MIC (Klebsiella pneumoniae [4]) | MIC (Klebsiella pneumoniae [7]) | MIC (Escherichia coli [16]) | MIC (Klebsiella pneumoniae [9]) | MIC (Klebsiella pneumoniae [10]) | MIC (Klebsiella pneumoniae [13]) | MIC (Klebsiella pneumoniae [14]) | also measured
O=C(N[C@H](CO)[C@H](O)c1ccc([N+](=O)[O-])cc1)C(Cl)Cl | inactive | inactive | inactive | inactive | – | – | – | – | – | – | – | – | – | – | – | – | – | – | – | – | Activity (Klebsiella pneumoniae [5]): inactive; Activity (Klebsiella pneumoniae [6]): inactive; Activity (Klebsiella pneumoniae [7]): inactive; Activity (Klebsiella pneumoniae [8]): inactive; Activity (Klebsiella pneumoniae [9]): inactive; Activity (Klebsiella pneumoniae [10]): inactive; Activity (Klebsiella pneumoniae [11]): inactive; Activity (Klebsiella pneumoniae [12]): inactive; Activity (Klebsiella pneumoniae [13]): inactive; Activity (Klebsiella pneumoniae [14]): inactive
CN(C)c1cc(NC(=O)CNC(C)(C)C)c(O)c2c1C[C@H]1C[C@H]3[C@H](N(C)C)C(O)=C(C(N)=O)C(=O)[C@@]3(O)C(O)=C1C2=O [TIGECYCLINE] | – | – | – | – | 0.5 mg/L (≈ 0.854 µM) | 0.5 mg/L (≈ 0.854 µM) | 0.5 mg/L (≈ 0.854 µM) | 0.5 mg/L (≈ 0.854 µM) | 0.5 mg/L (≈ 0.854 µM) | 0.5 mg/L (≈ 0.854 µM) | 0.5 mg/L (≈ 0.854 µM) | – | – | – | – | – | – | – | – | – | –
C[C@@H](O)[C@H]1C(=O)N2C(C(=O)O)=C(S[C@@H]3CN[C@H](C(=O)Nc4cccc(C(=O)O)c4)C3)[C@H](C)[C@H]12 [ERTAPENEM] | – | – | – | – | > 32 mg/L | > 32 mg/L | > 32 mg/L | > 32 mg/L | > 32 mg/L | > 32 mg/L | > 32 mg/L | 0.12 mg/L (≈ 0.252 µM) | > 32 mg/L | > 32 mg/L | > 32 mg/L | 1.5 mg/L (≈ 3.15 µM) | > 32 mg/L | > 32 mg/L | > 32 mg/L | > 32 mg/L | –
C[C@@H](O)[C@H]1C(=O)N2C(C(=O)O)=C(S[C@@H]3CN[C@H](C(=O)N(C)C)C3)[C@H](C)[C@H]12 [MEROPENEM] | – | – | – | – | > 32 mg/L | > 32 mg/L | > 32 mg/L | > 32 mg/L | > 32 mg/L | > 32 mg/L | > 32 mg/L | 0.12 mg/L (≈ 0.313 µM) | > 32 mg/L | > 32 mg/L | > 32 mg/L | 1.5 mg/L (≈ 3.91 µM) | > 32 mg/L | > 32 mg/L | > 32 mg/L | > 32 mg/L | –
C[C@@H](O)[C@H]1C(=O)N2C(C(=O)O)=C(S[C@@H]3CN[C@H](CNS(N)(=O)=O)C3)[C@H](C)[C@H]12 [DORIPENEM] | – | – | – | – | > 32 mg/L | > 32 mg/L | > 32 mg/L | > 32 mg/L | > 32 mg/L | > 32 mg/L | > 32 mg/L | 0.12 mg/L (≈ 0.285 µM) | > 32 mg/L | > 32 mg/L | > 32 mg/L | 1.5 mg/L (≈ 3.57 µM) | > 32 mg/L | > 32 mg/L | > 32 mg/L | > 32 mg/L | –
O=C1CN(/N=C/c2ccc([N+](=O)[O-])o2)C(=O)N1 | inactive | inactive | inactive | inactive | – | – | – | – | – | – | – | – | – | – | – | – | – | – | – | – | Activity (Klebsiella pneumoniae [5]): inactive; Activity (Klebsiella pneumoniae [6]): inactive; Activity (Klebsiella pneumoniae [7]): inactive; Activity (Klebsiella pneumoniae [8]): inactive; Activity (Klebsiella pneumoniae [9]): inactive; Activity (Klebsiella pneumoniae [10]): inactive; Activity (Klebsiella pneumoniae [11]): inactive; Activity (Klebsiella pneumoniae [12]): inactive; Activity (Klebsiella pneumoniae [13]): inactive; Activity (Klebsiella pneumoniae [14]): inactive
CO[C@H]1/C=C/O[C@@]2(C)Oc3c(C)c(O)c4c(O)c(c(/C=N/N5CCN(C)CC5)c(O)c4c3C2=O)NC(=O)/C(C)=C\C=C\[C@H](C)[C@H](O)[C@@H](C)[C@@H](O)[C@@H](C)[C@H](OC(C)=O)[C@@H]1C [RIFAMPIN] | – | – | – | – | > 32 mg/L | > 32 mg/L | > 32 mg/L | > 32 mg/L | > 32 mg/L | > 32 mg/L | > 32 mg/L | – | > 32 mg/L | > 32 mg/L | > 32 mg/L | – | > 32 mg/L | > 32 mg/L | > 32 mg/L | > 32 mg/L | –
C[C@@H](O)[C@H]1C(=O)N2C(C(=O)O)=C(SCCNC=N)C[C@H]12 [IMIPENEM ANHYDROUS] | – | – | – | – | > 32 mg/L | > 32 mg/L | > 32 mg/L | > 32 mg/L | > 32 mg/L | > 32 mg/L | > 32 mg/L | 0.12 mg/L (≈ 0.401 µM) | > 32 mg/L | > 32 mg/L | > 32 mg/L | 4 mg/L (≈ 13.4 µM) | > 32 mg/L | > 32 mg/L | > 32 mg/L | > 32 mg/L | –
C[C@@H]1O[C@@H]1P(=O)(O)O | inactive | inactive | inactive | inactive | – | – | – | – | – | – | – | – | – | – | – | – | – | – | – | – | Activity (Klebsiella pneumoniae [5]): inactive; Activity (Klebsiella pneumoniae [6]): inactive; Activity (Klebsiella pneumoniae [7]): inactive; Activity (Klebsiella pneumoniae [8]): inactive; Activity (Klebsiella pneumoniae [9]): inactive; Activity (Klebsiella pneumoniae [10]): inactive; Activity (Klebsiella pneumoniae [11]): inactive; Activity (Klebsiella pneumoniae [12]): inactive; Activity (Klebsiella pneumoniae [13]): inactive; Activity (Klebsiella pneumoniae [14]): inactive
